Test results taken from ChEMBL document CHEMBL1126243, “A novel class of cardiotonic agents: synthesis and biological evaluation of 5-substituted 3,6-dihydrothiadiazin-2-ones with cyclic AMP phosphodiesterase inhibiting and myofibrillar calcium sensitizing properties” (J Med Chem, 1992).

Key:
[1] = test system: cardiac myofibrillar ATPase (Canis familiaris); test: Shift induced by 200 uM of compound, of the [Ca2+] concentration required for half-maximal activation of the canine cardiac myofibrillar ATPase; conditions: Canis lupus familiaris
[2] = test system: cardiac myofibrillar ATPase (Canis familiaris); test: Change in calcium-induced activation of canine cardiac myofibrillar ATPase at 200 uM; conditions: Canis lupus familiaris
[3] = target: Phosphodiesterase; PDE3 & PDE4; test: Inhibition of dog left ventricle sarcoplasmic reticulum bound low-Km c-AMP phosphodiesterase; format: protein assay, Canis lupus familiaris
Outline: (§1)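 SR vesicles from dog left ventricle, isolated on a sucrose gradient after Ca2+ oxalate loading. Radiochemical assay at 30 °C with 1 µM [3H]cAMP, 12 mM Tris-HCl, 0.5 mM MgCl2, 137 mM NaCl and 20 mM glucose; products separated on Dowex after 5'-nucleotidase step. Less than 25% substrate hydrolysed. Triplicates at 10 concentrations (10^-9–10^-4 M), DMSO 1%. IC50 from Hill plot of mean curve over at least 3 preparations.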

[4] = test system: cardiac myofibrillar ATPase (Canis familiaris); test: Shift induced by 30 uM of compound, of the [Ca2+] concentration required for half-maximal activation of the canine cardiac myofibrillar ATPase; conditions: Canis lupus familiaris
[5] = Inhibition of dog left ventricle sarcoplasmic reticulum bound low-Km cAMP phosphodiesterase; parameters: species or system Canis lupus familiaris
Outline: as §1

[6] = test system: cardiac myofibrillar ATPase (Canis familiaris); test: Shift induced by 3 uM of compound, of the [Ca2+] concentration required for half-maximal activation of the canine cardiac myofibrillar ATPase; conditions: Canis lupus familiaris
[7] = test system: cardiac myofibrillar ATPase (Canis familiaris); test: Shift induced by 10 uM of compound, of the [Ca2+] concentration required for half-maximal activation of the canine cardiac myofibrillar ATPase; conditions: Canis lupus familiaris
[8] = test system: cardiac myofibrillar ATPase (Canis familiaris); test: Shift induced by 1 uM of compound, of the [Ca2+] concentration required for half-maximal activation of the canine cardiac myofibrillar ATPase; conditions: Canis lupus familiaris
[9] = test system: cardiac myofibrillar ATPase (Canis familiaris); test: Shift induced by 100 uM of compound, of the [Ca2+] concentration required for half-maximal activation of the canine cardiac myofibrillar ATPase; conditions: Canis lupus familiaris
[10] = test system: Canis familiaris; test: Peak response for contractility was determined in conscious Dog at the dose of 30 ug/kg by peroral administration and measured as% changes of control; conditions: route oral
[11] = test system: Canis familiaris; test: Peak response for heart rate was determined in conscious Dog at the dose of 30 ug/kg by peroral administration and measured as% changes of control; conditions: route oral
[12] = test system: cardiac myofibrillar ATPase (Canis familiaris); test: c[Ca2+] concentration required for half-maximal activation of the cardiac myofibrillar ATPase at 30 uM dose of the compound; conditions: Canis lupus familiaris
[13] = test system: cardiac myofibrillar ATPase (Canis familiaris); test: c[Ca2+] concentration required for half-maximal activation of the cardiac myofibrillar ATPase at 100 uM dose of the compound; conditions: Canis lupus familiaris

Delta pCa50 [2] | IC50 [3] [µM] | Delta pCa50 [4] | SMILES | further results
0.28 |  |  | CSC1C(=O)Nc2ccc(C3=NNC(=O)SC3)cc21 (stereo not given) | 
 |  | 0.24 | CC1SC(=O)NN=C1c1ccc2c(c1)C(C)(C)NC(=O)N2 (stereo not given) | Change [10]: 38%; Change [11]: 9%
0.31 | 0.33 |  | CC1SC(=O)NN=C1c1ccc2c(c1)C(C)(C)C(=O)N2 (stereo not given) | Delta pCa50 [12]: 0.09; Delta pCa50 [13]: 0.24; Change [10]: 73%; Change [11]: 8%
0.08 |  |  | O=C1Cc2cc(C3=NNC(=O)SC3)ccc2N1 | 
 | 1.1 | 0.35 | CC1SC(=O)NN=C1c1ccc2c(c1)C1(CCCC1)C(=O)N2 (stereo not given) | 
 |  | 0.33 | CC1SC(=O)NN=C1c1ccc2c(c1)CC(C)(C)C(=O)N2 (stereo not given) | Change [10]: 26%; Change [11]: 24%
 |  | 0.45 | CC1SC(=O)NN=C1c1ccc2c(c1)C(C)(C)CC(=O)N2 (stereo not given) | Change [10]: 21%; Change [11]: 5%
0.15 |  |  | CC1C(=O)Nc2ccc(C3=NNC(=O)SC3)cc21 (stereo not given) | 
 |  | 0.15 | CC1SC(=O)NN=C1c1ccc2c(c1)C(C)(C)OC(=O)N2 (stereo not given) | Change [10]: 67%; Change [11]: 13%
 |  | 0.57 | CC1SC(=O)NN=C1c1ccc2c(c1)C1(SCCS1)C(=O)N2 (stereo not given) | IC50 [5]: 350 nM
0.39 | 1.2 |  | CSC1(C)C(=O)Nc2ccc(C3=NNC(=O)SC3)cc21 (stereo not given) | 
 | 0.036 | 0.14 | CC1SC(=O)NN=C1c1ccc2c(c1)C1(CC1)C(=O)N2 (stereo not given) | 
 |  | 0 | O=C1CCc2cc(C3=NNC(=O)SC3)ccc2N1 | 
0.16 |  |  | CC1(C)C(=O)Nc2ccc(C3=NNC(=O)SC3)cc21 | 

Second part, the molecule before the results:

SMILES | Delta pCa50 [2] | IC50 [3] [µM] | Delta pCa50 [4] | further results
CC1(C)C(=O)Nc2ccc(C3=NNC(=O)CC3)cc21 |  |  |  | Delta pCa50 [1]: -0.04
Cc1nc(O)c(N)cc1-c1ccccc1 | 0.1 | 18 |  | 
CC1SC(=O)NN=C1c1ccc2c(c1)C1(CCCCC1)C(=O)N2 (stereo not given) |  | 1.3 | 0.39 | 
Cc1cc(C2=NNC(=O)SC2C)cc2c1NC(=O)C2(C)C (stereo not given) |  |  | 0.26 | IC50 [5]: 240 nM
COc1cc([S+](C)[O-])ccc1-c1nc2cccnc2[nH]1 (stereo not given) [SULMAZOLE] |  |  |  | IC50 [5]: 140000 nM
CSC1(C)C(=O)Nc2ccc(C3=NNC(=O)CC3)cc21 (stereo not given) | 0.07 |  |  | 
CC1SC(=O)NN=C1c1ccc2c(c1)C1(SCCCS1)C(=O)N2 (stereo not given) |  |  | 0.76 | Delta pCa50 [6]: 0.48; Delta pCa50 [7]: 0.65; IC50 [5]: 260 nM; Delta pCa50 [8]: 0.12
CC1SC(=O)NN=C1c1ccc2c(c1)C1(CCCS1)C(=O)N2 (stereo not given) |  | 1.4 | 0.37 | 
CC1OC(=O)NN=C1c1ccc2c(c1)C(C)(C)C(=O)N2 (stereo not given) |  | 0.96 |  | Delta pCa50 [9]: 0.04
CSC1(C)C(=O)Nc2ccc(C3=NNC(=O)SC3C)cc21 (stereo not given) |  |  |  | Delta pCa50 [1]: 0.33
CC1CC(=O)NN=C1c1ccc2c(c1)C(C)(C)C(=O)N2 (stereo not given) |  | 0.24 |  | Delta pCa50 [9]: -0.09
Cc1c(C2=NNC(=O)SC2C)ccc2c1C(C)(C)C(=O)N2 (stereo not given) |  |  | -0.07 | IC50 [5]: 9200 nM
CC1(C)SC(=O)NN=C1c1ccc2c(c1)C(C)(C)C(=O)N2 | -0.02 | 66 |  | 
CSC1(C)C(=O)Nc2ccc(C3=NNC(=O)CC3C)cc21 (stereo not given) | 0.11 |  |  | 
CC1(C)C(=O)Nc2cc3[nH]c(-c4ccncc4)nc3cc21 [ADIBENDAN] | 0.16 | 0.52 |  | 
Cc1cc2c(cc1C1=NNC(=O)SC1C)C(C)(C)C(=O)N2 (stereo not given) |  | 3.3 | -0.06 | 
CC1[Se]C(=O)NN=C1c1ccc2c(c1)C(C)(C)C(=O)N2 (stereo not given) |  | 0.54 |  | Delta pCa50 [9]: 0.3
CC1NC(=O)NN=C1c1ccc2c(c1)C(C)(C)C(=O)N2 (stereo not given) |  | 0.17 |  | Delta pCa50 [9]: -0.04
